Measured values as given in ChEMBL document CHEMBL5303300, “EUbOPEN Chemogenomics Library - Multiplex” (2023).
“And” between values parts separate entries of the source, which are not always exact repeats. Equal entries are not always repeated.

Test system: HEK-293T
Experiment: Multiplex assay against HEK293T
Assay type: toxicity, cell-based
Settings: human, number of replicates 2
Method in brief: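 Cells were classed with CellPathfinder machine-learning gating, first as Hoechst high-intensity objects or normal cells, then (normal cells) as healthy, pyknosed or fragmented nuclei, and finally (pyknosed cells) as mitotic or apoptotic. Staining of live cells at seeding used Hoechst33342, BioTracker Green Microtubule Cytoskeleton Dye, MitoTracker Red and Annexin V Alexa Fluor 680, with imaging on a CQ1 microscope at 37°C and 5% CO2 after compound addition. Tubulin, mitochondrial-mass and membrane-permeability phenotypes are per cents of healthy-nucleus cells.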

[1] = 12 h, 10 µM, compound concentration 10 uM
[2] = 24 h, 10 µM, compound concentration 10 uM
[3] = 48 h, 10 µM, compound concentration 10 uM
[4] = 12 h, 1 µM, compound concentration 1 uM
[5] = 24 h, 1 µM, compound concentration 1 uM
[6] = 48 h, 1 µM, compound concentration 1 uM

SMILES: C[C@@H]1CC[C@@]2(OC1)O[C@H]1[C@@H](O)[C@H]3[C@@H]4CC[C@H]5C[C@@H](O[C@@H]6O[C@H](CO)[C@H](O[C@@H]7O[C@H](CO)C(O)[C@H](O[C@@H]8OC[C@@H](O)[C@H](O)[C@H]8O)[C@H]7O[C@@H]7O[C@H](CO)[C@H](O)[C@H](O[C@@H]8O[C@H](CO)[C@@H](O)[C@H](O)[C@H]8O)[C@H]7O)[C@H](O)[C@H]6O)[C@H](O)C[C@]5(C)[C@H]4CC[C@]3(C)[C@H]1[C@@H]2C (stereo partly drawn) [DIGITONIN]
- Population Apoptotic (%) [1]: 61% and 33% and 40% and 57%
- Population Fragmented Nuclei (%) [1]: 7% and 2% and 3% and 6%
- Population Healthy Nuclei (%) [1]: 79% and 88% and 83% and 81%
- Population Hoechst High Intensity Objects (%) [1]: 10% and 5% and 4% and 8%
- Population Membrane Permeable-Phenotype (%) [1]: 1% and 3%
- Population Mitochondria Different-Phenotype (%) [1]: 14% and 13% and 16% and 17%
- Population Mitotic Cells (%) [1]: 38% and 66% and 59% and 42%
- Population Normal (%) [1]: 89% and 94% and 95% and 91%
- Population Pyknosed Nuclei (%) [1]: 13% and 8% and 12% and 11%
- Population Tubulin-Different-Phenotype (%) [1]: 50% and 43% and 44% and 49%
- Total Cell Count [1]: 558 and 637 and 534 and 641
- Population Apoptotic (%) [2]: 44% [middle of 4 runs]
- Population Fragmented Nuclei (%) [2]: 5% and 8% and 2% and 10%
- Population Healthy Nuclei (%) [2]: 86% and 81% and 90%
- Population Hoechst High Intensity Objects (%) [2]: 7% and 9% and 6% and 8%
- Population Membrane Permeable-Phenotype (%) [2]: 3% and 2%
- Population Mitochondria Different-Phenotype (%) [2]: 4% and 2% and 7% and 3%
- Population Mitotic Cells (%) [2]: 67% and 34% and 68% and 55%
- Population Normal (%) [2]: 92% and 90% and 93% and 91%
- Population Pyknosed Nuclei (%) [2]: 8% and 9% and 6%
- Population Tubulin-Different-Phenotype (%) [2]: 26% and 22% and 28% and 17%
- Total Cell Count [2]: 1037 and 963 and 742 and 1134
- Population Apoptotic (%) [3]: 13% and 14% and 23% and 21%
- Population Fragmented Nuclei (%) [3]: 13% and 15% and 10% and 17%
- Population Healthy Nuclei (%) [3]: 83% and 79% and 85% and 80%
- Population Hoechst High Intensity Objects (%) [3]: 10% and 9% and 11%
- Population Membrane Permeable-Phenotype (%) [3]: 5% and 3% and 2%
- Population Mitochondria Different-Phenotype (%) [3]: 0%
- Population Mitotic Cells (%) [3]: 86% and 85% and 76% and 78%
- Population Normal (%) [3]: 89% and 90% and 88%
- Population Pyknosed Nuclei (%) [3]: 3% and 4% and 2%
- Population Tubulin-Different-Phenotype (%) [3]: 13% and 5% and 14% and 6%
- Total Cell Count [3]: 2746 and 2725 and 1654 and 2990

SMILES: COCCNC1CCC(Nc2cc(-c3csc(NCC4(C#N)CCOCC4)n3)c(Cl)cn2)CC1 (stereo not drawn)
- Population Apoptotic (%) [4]: 38% and 65%
- Population Fragmented Nuclei (%) [4]: 4% and 2%
- Population Healthy Nuclei (%) [4]: 81% and 83%
- Population Hoechst High Intensity Objects (%) [4]: 7% and 9%
- Population Membrane Permeable-Phenotype (%) [4]: 3% and 2%
- Population Mitochondria Different-Phenotype (%) [4]: 50% and 51%
- Population Mitotic Cells (%) [4]: 61% and 34%
- Population Normal (%) [4]: 92% and 90%
- Population Pyknosed Nuclei (%) [4]: 13% and 14%
- Population Tubulin-Different-Phenotype (%) [4]: 76% and 80%
- Total Cell Count [4]: 472 and 403
- Population Apoptotic (%) [1]: 74% and 66%
- Population Fragmented Nuclei (%) [1]: 1% and 2%
- Population Healthy Nuclei (%) [1]: 77% and 83%
- Population Hoechst High Intensity Objects (%) [1]: 10% and 12%
- Population Membrane Permeable-Phenotype (%) [1]: 2% and 3%
- Population Mitochondria Different-Phenotype (%) [1]: 69% and 65%
- Population Mitotic Cells (%) [1]: 25% and 33%
- Population Normal (%) [1]: 89% and 87%
- Population Pyknosed Nuclei (%) [1]: 20% and 14%
- Population Tubulin-Different-Phenotype (%) [1]: 96% and 94%
- Total Cell Count [1]: 313 and 412
- Population Apoptotic (%) [5]: 48% and 66%
- Population Fragmented Nuclei (%) [5]: 2% and 4%
- Population Healthy Nuclei (%) [5]: 88% and 83%
- Population Hoechst High Intensity Objects (%) [5]: 13% and 16%
- Population Membrane Permeable-Phenotype (%) [5]: 1% and 2%
- Population Mitochondria Different-Phenotype (%) [5]: 62% and 58%
- Population Mitotic Cells (%) [5]: 51% and 33%
- Population Normal (%) [5]: 86% and 83%
- Population Pyknosed Nuclei (%) [5]: 8% and 12%
- Population Tubulin-Different-Phenotype (%) [5]: 72% and 74%
- Total Cell Count [5]: 431 and 359
- Population Apoptotic (%) [2]: 91% and 67%
- Population Fragmented Nuclei (%) [2]: 3%
- Population Healthy Nuclei (%) [2]: 82% and 87%
- Population Hoechst High Intensity Objects (%) [2]: 15% and 21%
- Population Membrane Permeable-Phenotype (%) [2]: 2%
- Population Mitochondria Different-Phenotype (%) [2]: 81% and 75%
- Population Normal (%) [2]: 84% and 78%
- Population Pyknosed Nuclei (%) [2]: 14% and 8%
- Population Tubulin-Different-Phenotype (%) [2]: 93% and 92%
- Total Cell Count [2]: 294 and 402
- Population Apoptotic (%) [6]: 55% and 65%
- Population Fragmented Nuclei (%) [6]: 1% and 5%
- Population Healthy Nuclei (%) [6]: 91% and 84%
- Population Hoechst High Intensity Objects (%) [6]: 14% and 17%
- Population Membrane Permeable-Phenotype (%) [6]: 1% and 2%
- Population Mitochondria Different-Phenotype (%) [6]: 71% and 68%
- Population Mitotic Cells (%) [6]: 45% and 34%
- Population Normal (%) [6]: 85% and 82%
- Population Pyknosed Nuclei (%) [6]: 7% and 9%
- Population Tubulin-Different-Phenotype (%) [6]: 75%
- Total Cell Count [6]: 317 and 304
- Population Apoptotic (%) [3]: 92% and 82%
- Population Fragmented Nuclei (%) [3]: 1% and 4%
- Population Healthy Nuclei (%) [3]: 78% and 85%
- Population Hoechst High Intensity Objects (%) [3]: 13% and 22%
- Population Membrane Permeable-Phenotype (%) [3]: 3% and 1%
- Population Mitochondria Different-Phenotype (%) [3]: 85% and 82%
- Population Mitotic Cells (%) [3]: 7% and 17%
- Population Normal (%) [3]: 86% and 77%
- Population Pyknosed Nuclei (%) [3]: 19% and 9%
- Population Tubulin-Different-Phenotype (%) [3]: 95% and 90%
- Total Cell Count [3]: 237 and 368
